Pf Dd2 inh – P. falciparum Dd2 growth inhibition; activity change, % at 10 µM; 94,000 compounds, 2.3% hits; SYBR Green, 72 h; active compounds read low; in the data active = activity change below about -80%; inconclusive = no clear call, values can overlap the other calls
KDM4C inh – KDM4C (human) demethylase inhibition; Q9H3R0; GST-KDM4C 2-372, H3K9me3 peptide, LANCE TR-FRET; inhibition, % at 12.5 µM; 96,000 compounds, 0.15% hits;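 active = mean replicate inhibition above about 25%, with at least 55% of replicates also reaching it, limit read from the data, passing the limit was not always enough; inconclusive = only one of those two conditions met; inactive = neither condition met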
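Test system – GST-tagged GASC-1 (JMJD2C) catalytic fragment, aa 2-372 · Medium – HEPES buffer, pH 7.5, plus ascorbate · Reagent – H3K9me3 peptide with Fe(II)/2OG · Compound – one test concentration per compound · Timing – 30 min reaction, 60 min detection, RT · Technique – TR-FRET with Eu antibody and ULight streptavidin, EDTA stop · Read-out basis – inhibition from TR-FRET ratio decrease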
IDH1 R132H inh – blocks human IDH1 R132H reductase activity. O75874. inhibition, % at 10 µM. 70,000 compounds, 0.18% hits. diaphorase/resazurin fluorescence, 60 min. AID 624101; in the data active = inhibition above about 34%; inconclusive = no clear call, values can overlap the other calls; inactive = below about 11%;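 also: 0% = DMSO and 100% = no enzyme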
Target sequence (O75874 whole entry R132H): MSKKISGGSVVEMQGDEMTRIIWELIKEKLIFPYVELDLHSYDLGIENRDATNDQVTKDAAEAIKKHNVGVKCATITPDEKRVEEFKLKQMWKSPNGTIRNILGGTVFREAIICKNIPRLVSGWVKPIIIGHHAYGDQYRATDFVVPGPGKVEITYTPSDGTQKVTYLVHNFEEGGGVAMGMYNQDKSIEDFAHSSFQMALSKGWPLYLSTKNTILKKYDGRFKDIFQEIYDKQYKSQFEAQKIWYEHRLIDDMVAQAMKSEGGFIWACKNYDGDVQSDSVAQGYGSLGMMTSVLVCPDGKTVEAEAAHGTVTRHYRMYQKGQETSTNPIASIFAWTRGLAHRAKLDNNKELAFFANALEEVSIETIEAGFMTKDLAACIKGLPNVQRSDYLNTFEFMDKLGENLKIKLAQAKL
* marks the source's active call; other numbers are inactive results; ? = inconclusive; nt = no result shown. This is one part of a sample in which hits are shown more often than they occur.

SMILES | Pf Dd2 inh | KDM4C inh | IDH1 R132H inh
O=C(c1ccc(F)cc1)N1CC[C@@H]2[C@H](CO)Nc3ccc(C#Cc4ccc(F)cc4)cc3[C@@H]21 | -56.8 | -0.7 | nt
COc1ccc2c3c(n(C)c2c1)[C@@H](CO)NCC31CCN(Cc2ccncc2)CC1 | -68.7 | 11.4 | nt
COc1ccc(NC(=O)Nc2ccc3c(c2)C(=O)N([C@@H](C)CO)C[C@H](C)[C@H](CN(C)S(=O)(=O)c2ccc(F)cc2)OCCCC[C@@H](C)O3)cc1 | -84.7* | -3.7 | nt
Cc1ccc(S(=O)(=O)Nc2ccc3c(c2)C(=O)N([C@H](C)CO)C[C@H](C)[C@H](CN(C)S(=O)(=O)c2ccc(Cl)cc2)OCCCC[C@H](C)O3)cc1 | -64.1 | -2.2 | nt
Cc1noc(C)c1S(=O)(=O)N(C)C[C@@H]1Oc2c(cccc2N(C)C)C(=O)N([C@@H](C)CO)C[C@H]1C | -8.0 | 1.2 | 0.6
COc1ccccc1-c1ccc2c(c1)O[C@@H](CN(C)S(=O)(=O)c1ccccc1)[C@@H](C)CN([C@H](C)CO)S2(=O)=O | -51.2 | nt | nt
C[C@@H]1CN([C@@H](C)CO)C(=O)c2c(c3ccccc3n2C)-c2ccccc2CO[C@@H]1CN(C)Cc1ccncc1 | -56.1 | 0.2 | 47.4*
Cc1ccccc1S(=O)(=O)N1CC[C@@H]2[C@H]1c1cc(-c3cccc(F)c3)ccc1N[C@@H]2CO | 21.9 | -0.1 | nt
CCCNC(=O)Nc1ccc2c(c1)C(=O)N(C)C[C@@H](OC)[C@H](C)CN(C(=O)C1CCOCC1)[C@@H](C)CO2 | -87.4* | -1.2 | 0.5
COc1ccc(C(=O)Nc2ccc3c(c2)C(=O)N(C)C[C@H](OC)[C@@H](C)CN(C)[C@H](C)CO3)cc1 | 45.3 | 0.1 | 0.1
O=C(C1CCCC1)N1C[C@@H]2N[C@H](C1)C2c1ccc(-c2cccc(F)c2)cc1 (stereo not given in full) | -65.1 | -4.6 | nt
COc1ccc(-c2ccc3n(c2=O)C[C@@H]2[C@@H](CO)[C@H](C(=O)N(C)C)N(CC4CC4)[C@H]32)cc1 | -3.1 | 27.7* | nt
C[C@@H]1CCCCO[C@H](CN(C)C(=O)Nc2cccc3ccccc23)[C@@H](C)CN([C@@H](C)CO)C(=O)c2cc(NC(=O)c3ccccc3)ccc2O1 | -81.6* | -1.0 | nt
C[C@@H]1CN([C@@H](C)CO)C(=O)c2cc(C#CCc3ccccc3)cnc2O[C@@H]1CN(C)Cc1ccc(C(=O)O)cc1 | -15.5 | -2.4 | 0.6
COc1ccc(-c2ccc3c(c2)[C@H]2[C@H](CCN2C(=O)C2CC2)[C@@H](CO)N3C)cc1 | -6.5 | 1.2 | nt
O=C(CC1C(=O)N(c2ccccc2)C(=O)N1Cc1cccs1)Nc1ccccc1 (stereo not given) | nt | nt | 0.3
C[C@@H]1CN([C@@H](C)CO)C(=O)Cc2cc(NC(=O)NC3CCCCC3)ccc2O[C@H]1CN(C)Cc1ccncc1 | 6.1 | -0.4 | 46.6*
CCCNC(=O)N1CC2(CCN(S(=O)(=O)c3ccccc3)CC2)c2c(n(C)c3cc(OC)ccc23)[C@H]1CO | -19.8 | -3.0 | nt
O=C(C1CCCCC1)N1C[C@@H]2[C@H](c3ccccc31)[C@H](CO)N2CC1CCOCC1 | -7.5 | -1.3 | nt
O=C(Nc1ccccc1F)N1CCCCN2[C@H](CO)[C@@H](c3ccc(C#Cc4ccccc4)cc3)[C@@H]2C1 | -34.4 | -2.3 | nt
N#C[C@H]1[C@H](c2ccc(C#Cc3ccccc3F)cc2)[C@@H](CO)N1C(=O)C1CCCC1 | -86.9* | 1.9 | nt
CCCC(=O)Nc1ccc2c(c1)C(=O)N(C)[C@@H]1CC[C@@H](CC(=O)NCCCN(C)C)O[C@@H]1CO2 | 9.1 | 3.0 | nt
CCCC#Cc1ccc([C@H]2[C@@H](CO)N(C(=O)C3CCCCC3)[C@H]2C#N)cc1 | -85.6* | 2.4 | -0.5
C[C@@H]1CCCCO[C@@H](CN(C)C(=O)Nc2ccc(C(F)(F)F)cc2)[C@H](C)CN([C@H](C)CO)C(=O)c2cc(NC(=O)Cc3ccccc3)ccc2O1 | -77.7 | -1.0 | nt
C[C@H]1CCCCO[C@H](CN(C)S(=O)(=O)c2ccc(Cl)cc2)[C@@H](C)CN([C@@H](C)CO)C(=O)c2cc(NC(=O)C3CCCCC3)ccc2O1 | -85.1* | 0.8 | nt
O=C(C[C@H]1C[C@@H]2c3cc(NC(=O)CC4CC4)ccc3O[C@@H]2[C@H](CO)O1)NCc1cc(F)ccc1F | 11.6 | 2.8 | -0.1
CCC(=O)N1CC2(C1)CN(Cc1cccc(Cl)c1)[C@@H](CO)c1c2c2ccc(OC)cc2n1C | -49.5 | 2.6 | nt

From PubChem BioAssay
